In the M2OR odorant receptor database:

Tests used:
Details in all cases: stereoisomer not certain
OR3A1 (Homo sapiens) = target: T1, OR3A1 (Homo sapiens) (UniProt P47881)
T1 sequence (whole entry): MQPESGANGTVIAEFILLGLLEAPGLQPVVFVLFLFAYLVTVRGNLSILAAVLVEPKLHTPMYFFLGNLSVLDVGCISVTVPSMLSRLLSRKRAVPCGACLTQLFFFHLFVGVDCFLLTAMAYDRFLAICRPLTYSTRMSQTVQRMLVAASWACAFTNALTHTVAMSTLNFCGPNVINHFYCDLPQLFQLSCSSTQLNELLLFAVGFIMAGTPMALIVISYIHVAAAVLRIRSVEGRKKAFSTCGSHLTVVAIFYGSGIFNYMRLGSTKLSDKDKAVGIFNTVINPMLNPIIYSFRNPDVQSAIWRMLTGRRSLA
How it was run: (§1)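 Transient luciferase assays in mammalian cell lines were common, though methods varied by source. The values come from published papers and their supplementary material, with extra details from the original authors when needed. Responsive refers to a measured signal the original authors judged statistically different from baseline, and non-responsive (inactive) to the remainder.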

OR3A1 [1] = tested on: OR3A1
How it was run: as §1

OR3A1 [2] = tested on: OR3A1; remark: listed apart in the source
How it was run: as §1
Target sequence in this assay (as listed by the source): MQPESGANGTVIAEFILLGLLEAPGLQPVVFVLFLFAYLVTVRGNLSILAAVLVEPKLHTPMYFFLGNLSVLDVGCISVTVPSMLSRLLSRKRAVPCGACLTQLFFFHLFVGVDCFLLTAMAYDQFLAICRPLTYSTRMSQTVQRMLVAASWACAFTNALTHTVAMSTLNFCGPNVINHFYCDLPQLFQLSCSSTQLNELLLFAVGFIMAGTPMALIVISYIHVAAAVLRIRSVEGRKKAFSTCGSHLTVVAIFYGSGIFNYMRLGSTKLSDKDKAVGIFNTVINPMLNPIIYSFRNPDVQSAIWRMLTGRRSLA

OR2Y1 (Homo sapiens) = OR2Y1 (Homo sapiens) (UniProt Q8NGV0)
How it was run: as §1

OR2Z1 (Homo sapiens) = OR2Z1 (Homo sapiens) (UniProt Q8NG97)
How it was run: as §1

OR3A2 (Homo sapiens) = OR3A2 (Homo sapiens) (UniProt P47893)
How it was run: as §1

OR3A3 (Homo sapiens) = OR3A3 (Homo sapiens) (UniProt P47888)
How it was run: as §1

OR4A15 (Homo sapiens) = OR4A15 (Homo sapiens) (UniProt Q8NGL6)
How it was run: as §1

OR4A16 (Homo sapiens) = OR4A16 (Homo sapiens) (UniProt Q8NH70)
How it was run: as §1

OR4A47 (Homo sapiens) = OR4A47 (Homo sapiens) (UniProt Q6IF82)
How it was run: as §1

OR4A5 (Homo sapiens) = OR4A5 (Homo sapiens) (UniProt Q8NH83)
How it was run: as §1

OR4A8 (Homo sapiens) = OR4A8 (Homo sapiens) (UniProt P0C604)
How it was run: as §1

OR4B1 (Homo sapiens) = OR4B1 (Homo sapiens) (UniProt Q8NGF8)
How it was run: as §1

OR4C11 (Homo sapiens) = OR4C11 (Homo sapiens) (UniProt Q6IEV9)
How it was run: as §1

OR4C12 (Homo sapiens) = OR4C12 (Homo sapiens) (UniProt Q96R67)
How it was run: as §1

OR4C13 (Homo sapiens) = OR4C13 (Homo sapiens) (UniProt Q8NGP0)
How it was run: as §1

OR4C15 (Homo sapiens) = OR4C15 (Homo sapiens) (UniProt Q8NGM1)
How it was run: as §1

OR2Y1 = tested on: OR2Y1
How it was run: as §1

OR3A2 R317K = tested on: OR3A2 R317K
How it was run: as §1

OR3A3 T48I L132F = tested on: OR3A3 T48I L132F
How it was run: as §1

Measured: odorant receptor agonist call

OR4B1 (Homo sapiens), sequence (Q8NGF8 whole entry): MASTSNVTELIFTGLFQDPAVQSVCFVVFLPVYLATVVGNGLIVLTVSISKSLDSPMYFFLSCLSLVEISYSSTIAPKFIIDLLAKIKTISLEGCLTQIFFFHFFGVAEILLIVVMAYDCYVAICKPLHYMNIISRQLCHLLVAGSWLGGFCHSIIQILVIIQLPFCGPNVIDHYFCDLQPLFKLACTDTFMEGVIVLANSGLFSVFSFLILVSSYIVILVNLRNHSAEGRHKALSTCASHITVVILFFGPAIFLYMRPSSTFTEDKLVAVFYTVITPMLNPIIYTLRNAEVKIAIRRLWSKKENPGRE
OR2Z1 (Homo sapiens), sequence (Q8NG97 whole entry): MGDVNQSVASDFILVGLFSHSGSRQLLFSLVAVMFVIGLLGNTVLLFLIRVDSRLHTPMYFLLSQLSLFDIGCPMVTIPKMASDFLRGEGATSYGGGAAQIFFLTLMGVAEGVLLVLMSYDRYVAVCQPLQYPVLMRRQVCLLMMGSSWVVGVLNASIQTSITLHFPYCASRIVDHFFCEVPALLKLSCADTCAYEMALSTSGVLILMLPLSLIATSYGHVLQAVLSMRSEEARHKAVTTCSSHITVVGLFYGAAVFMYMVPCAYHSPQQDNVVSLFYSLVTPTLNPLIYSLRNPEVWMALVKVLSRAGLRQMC
OR4A15 (Homo sapiens), sequence (Q8NGL6 whole entry): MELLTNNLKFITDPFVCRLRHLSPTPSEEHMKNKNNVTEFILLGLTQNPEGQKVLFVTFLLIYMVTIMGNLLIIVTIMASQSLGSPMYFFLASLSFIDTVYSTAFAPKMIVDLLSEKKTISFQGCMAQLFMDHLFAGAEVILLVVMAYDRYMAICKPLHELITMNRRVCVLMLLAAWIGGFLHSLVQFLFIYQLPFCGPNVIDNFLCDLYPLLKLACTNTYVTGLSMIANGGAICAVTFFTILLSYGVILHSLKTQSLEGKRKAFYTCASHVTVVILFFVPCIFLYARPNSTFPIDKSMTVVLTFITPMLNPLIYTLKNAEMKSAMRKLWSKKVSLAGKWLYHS
OR2Y1 (Homo sapiens), sequence (Q8NGV0 whole entry): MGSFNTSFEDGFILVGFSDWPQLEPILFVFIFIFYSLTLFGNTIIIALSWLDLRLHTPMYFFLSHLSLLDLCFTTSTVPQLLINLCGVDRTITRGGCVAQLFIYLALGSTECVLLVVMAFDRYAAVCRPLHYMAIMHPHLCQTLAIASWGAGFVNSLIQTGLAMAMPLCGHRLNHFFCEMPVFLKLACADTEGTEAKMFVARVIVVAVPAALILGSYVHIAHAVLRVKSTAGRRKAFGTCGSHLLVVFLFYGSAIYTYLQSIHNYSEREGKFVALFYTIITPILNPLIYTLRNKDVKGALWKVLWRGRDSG
OR4A47 (Homo sapiens), sequence (Q6IF82 whole entry): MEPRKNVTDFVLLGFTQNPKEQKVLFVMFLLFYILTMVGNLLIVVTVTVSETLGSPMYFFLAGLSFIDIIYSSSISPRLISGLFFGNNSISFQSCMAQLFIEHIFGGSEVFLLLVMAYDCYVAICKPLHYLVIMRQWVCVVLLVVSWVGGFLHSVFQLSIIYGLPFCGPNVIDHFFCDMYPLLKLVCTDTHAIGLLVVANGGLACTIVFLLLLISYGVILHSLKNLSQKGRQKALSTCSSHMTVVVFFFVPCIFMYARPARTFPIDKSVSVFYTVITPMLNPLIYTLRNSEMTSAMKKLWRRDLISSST
OR3A3 (Homo sapiens), sequence (P47888 whole entry): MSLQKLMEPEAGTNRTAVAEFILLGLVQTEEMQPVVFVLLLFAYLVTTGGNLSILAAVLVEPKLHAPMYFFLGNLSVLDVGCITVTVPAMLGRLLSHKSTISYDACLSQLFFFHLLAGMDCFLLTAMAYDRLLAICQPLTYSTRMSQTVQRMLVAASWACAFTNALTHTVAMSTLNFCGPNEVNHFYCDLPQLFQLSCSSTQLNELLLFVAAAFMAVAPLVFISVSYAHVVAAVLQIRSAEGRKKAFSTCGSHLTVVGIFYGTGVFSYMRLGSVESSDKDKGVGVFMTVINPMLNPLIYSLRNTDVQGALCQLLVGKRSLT
OR4A5 (Homo sapiens), sequence (Q8NH83 whole entry): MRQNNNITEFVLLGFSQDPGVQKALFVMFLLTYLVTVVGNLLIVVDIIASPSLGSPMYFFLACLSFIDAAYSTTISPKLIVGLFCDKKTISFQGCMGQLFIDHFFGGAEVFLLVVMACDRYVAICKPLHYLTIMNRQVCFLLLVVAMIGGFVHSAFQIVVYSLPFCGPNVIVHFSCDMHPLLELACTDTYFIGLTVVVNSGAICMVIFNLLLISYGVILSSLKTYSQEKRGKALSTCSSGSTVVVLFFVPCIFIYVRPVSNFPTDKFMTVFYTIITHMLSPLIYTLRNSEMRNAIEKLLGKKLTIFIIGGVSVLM
OR4C11 (Homo sapiens), sequence (Q6IEV9 whole entry): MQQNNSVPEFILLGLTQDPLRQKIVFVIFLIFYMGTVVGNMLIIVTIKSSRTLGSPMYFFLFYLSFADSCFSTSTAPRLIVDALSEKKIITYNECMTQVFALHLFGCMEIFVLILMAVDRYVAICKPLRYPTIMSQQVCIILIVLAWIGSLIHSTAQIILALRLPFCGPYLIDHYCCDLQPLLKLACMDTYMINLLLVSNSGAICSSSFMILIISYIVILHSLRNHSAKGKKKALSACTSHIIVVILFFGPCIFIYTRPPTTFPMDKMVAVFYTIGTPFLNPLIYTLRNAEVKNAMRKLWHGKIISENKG
OR4C13 (Homo sapiens), sequence (Q8NGP0 whole entry): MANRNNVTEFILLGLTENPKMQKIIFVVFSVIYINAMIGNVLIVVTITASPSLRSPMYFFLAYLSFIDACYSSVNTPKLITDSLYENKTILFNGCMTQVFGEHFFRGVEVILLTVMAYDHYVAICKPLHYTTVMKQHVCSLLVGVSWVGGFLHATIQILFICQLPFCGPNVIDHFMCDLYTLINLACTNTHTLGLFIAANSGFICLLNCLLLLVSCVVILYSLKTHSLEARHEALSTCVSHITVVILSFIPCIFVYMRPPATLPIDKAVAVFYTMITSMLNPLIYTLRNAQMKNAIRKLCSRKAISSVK
OR4C12 (Homo sapiens), sequence (Q96R67 whole entry): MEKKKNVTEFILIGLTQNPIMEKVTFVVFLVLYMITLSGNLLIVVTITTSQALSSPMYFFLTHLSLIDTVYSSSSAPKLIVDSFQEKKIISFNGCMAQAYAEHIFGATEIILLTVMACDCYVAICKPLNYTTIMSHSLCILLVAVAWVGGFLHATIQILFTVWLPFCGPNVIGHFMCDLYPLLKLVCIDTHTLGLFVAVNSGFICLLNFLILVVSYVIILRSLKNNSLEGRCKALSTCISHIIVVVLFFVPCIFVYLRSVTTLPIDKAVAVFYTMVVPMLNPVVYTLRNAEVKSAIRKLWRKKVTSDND
OR4A16 (Homo sapiens), sequence (Q8NH70 whole entry): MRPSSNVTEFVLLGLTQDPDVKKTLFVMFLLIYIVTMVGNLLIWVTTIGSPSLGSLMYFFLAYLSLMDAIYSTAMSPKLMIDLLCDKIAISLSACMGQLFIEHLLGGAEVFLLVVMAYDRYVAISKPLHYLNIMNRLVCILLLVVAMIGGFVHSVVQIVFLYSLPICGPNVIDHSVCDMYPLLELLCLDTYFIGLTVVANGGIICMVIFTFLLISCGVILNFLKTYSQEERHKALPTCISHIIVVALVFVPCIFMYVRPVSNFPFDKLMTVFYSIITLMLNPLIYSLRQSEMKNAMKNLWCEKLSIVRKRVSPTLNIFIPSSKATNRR
OR3A2 (Homo sapiens), sequence (P47893 whole entry): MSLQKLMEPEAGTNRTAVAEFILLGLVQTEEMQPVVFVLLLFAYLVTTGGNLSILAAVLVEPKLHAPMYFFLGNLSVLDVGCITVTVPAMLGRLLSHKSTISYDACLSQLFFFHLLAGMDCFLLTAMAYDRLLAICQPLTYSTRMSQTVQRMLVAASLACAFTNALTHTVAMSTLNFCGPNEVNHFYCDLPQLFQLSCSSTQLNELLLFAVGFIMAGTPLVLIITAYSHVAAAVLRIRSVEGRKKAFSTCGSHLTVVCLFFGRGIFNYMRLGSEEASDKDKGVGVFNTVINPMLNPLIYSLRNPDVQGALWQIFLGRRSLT
OR2Y1, sequence (as listed by the source): as the sequence (Q8NGV0 whole entry) above, with V200L counted along it
OR4A8 (Homo sapiens), sequence (P0C604 whole entry): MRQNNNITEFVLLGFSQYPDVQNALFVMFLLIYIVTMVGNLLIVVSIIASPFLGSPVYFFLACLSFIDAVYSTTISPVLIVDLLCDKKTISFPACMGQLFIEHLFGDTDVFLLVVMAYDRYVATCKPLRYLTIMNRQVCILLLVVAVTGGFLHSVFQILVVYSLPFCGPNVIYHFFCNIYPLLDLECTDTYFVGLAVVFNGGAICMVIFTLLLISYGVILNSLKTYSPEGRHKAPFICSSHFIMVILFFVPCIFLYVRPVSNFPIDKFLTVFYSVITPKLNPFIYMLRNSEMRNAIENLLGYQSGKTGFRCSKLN

C=CCc1ccc2c(c1)OCO2
inactive: OR3A1 (Homo sapiens)

CC(C=O)Cc1ccc2c(c1)OCO2 (stereo not drawn)
active: OR3A1 (Homo sapiens)
inactive: OR3A1 [1] | OR3A1 [2]

Cc1c([N+](=O)[O-])c(C)c([N+](=O)[O-])c(C(C)(C)C)c1[N+](=O)[O-]
not listed: OR3A1 [1] | OR3A1 [2] | OR2Y1 | OR3A2 R317K | OR3A3 T48I L132F
inactive: all other assays above

C=CCOC(=O)Cc1ccccc1
not listed: OR3A1 [1] | OR4A8 (Homo sapiens) | OR4C15 (Homo sapiens)
inactive: all other assays above

O=Cc1ccc2c(c1)OCO2
inactive: OR3A1 (Homo sapiens)

CC(=O)C=Cc1ccc2c(c1)OCO2
active: OR3A1 (Homo sapiens)
